{"data": "Measurements pooled from the literature", "target": "Serine/threonine-protein kinase 25 (STK25, Homo sapiens, UniProt O00506)", "note": "Each line is one published result; the experiments were not run side by side."}
{"SMILES": "CC(C)(C)c1cc(C=C(C#N)C#N)cc(Br)c1O", "assay": "enzyme activity, inhibitor", "conditions": "0.5 µM", "measurement": "remaining activity", "value": "102%"}
{"SMILES": "Cn1cc(-c2cccc(N3CCc4c(sc5c4CC(C)(C)C5)C3=O)c2CO)cc(Nc2ccncn2)c1=O", "assay": "enzyme activity, inhibitor", "conditions": "1 µM", "measurement": "inhibition", "value": "-13%"}
{"SMILES": "Nc1ncc(-c2nc(N3CCOCC3)nc(N3CCOCC3)n2)c(C(F)F)n1", "assay": "binding, competition with immobilised ligand", "conditions": "10 µM", "measurement": "remaining binding", "value": "93%"}
{"SMILES": "Cc1nn(C)cc1-c1nc2c(N3CCN(Cc4ccc(Cl)cc4)CC3)c(Cl)cnc2[nH]1", "assay": "binding, competition with immobilised ligand", "conditions": "1 µM", "measurement": "remaining binding", "value": "70%"}
{"SMILES": "O=c1[nH]c2ccccc2n1C1CCN(Cc2ccc(-c3[nH]c4cc5ncnc5cc4nc3-c3ccccc3)cc2)CC1", "assay": "cell-free assay", "conditions": "0.5 µM", "measurement": "remaining signal", "value": "89.8%"}
{"SMILES": "COCc1c(-c2cc3cc(C)cc(OC)c3s2)c2c(N)ncnn2c1CN1CCNC(=O)C1", "assay": "cell-free assay, competition with immobilised ligand", "conditions": "1 µM", "measurement": "inhibition", "value": "87%"}
{"SMILES": "N#CC1(c2ccccn2)CCN(Cc2cc(C(=O)O)c(=O)n3ccccc23)CC1", "assay": "cell-free assay, competition with immobilised ligand", "conditions": "1 µM", "measurement": "remaining binding", "value": "100%"}
{"SMILES": "COc1ncccc1-c1cnn2ccc(N3CCN(C(=O)OC(C)C)CC3)nc12", "assay": "binding, competition with immobilised ligand", "conditions": "1 µM", "measurement": "remaining binding", "value": "65%"}
{"SMILES": "Cn1cc(-c2cc(F)cc(N3CCn4c(cc5c4CCCC5)C3=O)c2CO)cc(Nc2ccc(N3CCN(C4COC4)CC3)cn2)c1=O", "assay": "enzyme activity, inhibitor", "conditions": "0.1 µM", "measurement": "inhibition", "value": "8%"}
{"SMILES": "Cn1cncc1[C@](O)(COc1ccc(C#N)cc1-c1ccc(OC(F)(F)F)cc1)c1ccc(C#N)cc1", "assay": "cell-free assay, competition with immobilised ligand", "conditions": "1 µM", "measurement": "remaining binding", "value": "91%"}
